Measurements published in ChEMBL document CHEMBL4400548, “Structure-Based in Silico Screening Identifies a Potent Ebolavirus Inhibitor from a Traditional Chinese Medicine Library” (J Med Chem, 2019).
Active and inactive are the calls of the source. No cut-off for these calls is given here.

How the values were obtained:
[1] = tested on: Ebola virus - Zaire (1995); assay: Binding affinity to recombinant Ebola virus Zaire Mayinga-76 Envelope glycoprotein assessed as change in melting temperature up to 500 uM by SYPRO-dye based thermal shift assay
[2] = tested on: Ebolavirus; assay: Antiviral activity against HIV-1-derived Ebolavirus pseudoparticle infected in human TZM-bl cells after 48 hrs by beta-gal based reporter assay; type: functional, organism-based; details: Orthoebolavirus
Outline: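 TZM-bl cells were plated at 2 × 10^4 per well 24 h ahead and chilled on ice. EBOVpp (1 in 10 dilution) was spinoculated at 2100g for 30 min at 4 °C, then removed with a PBS wash. Compound (100–0.125 μM) was added in DMEM/5% FBS for 48 h at 37 °C. Cells were fixed in 2% PFA, X-gal stained and imaged for infected/total cells. Triplicate runs; sigmoidal fit for IC50.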

SMILES | Activity [1] | IC50 [2] [nM] | IC80 [2] [nM]
Cc1[nH]nc(-c2ccc(OCCN3CCC(C(N)=O)CC3)cc2O)c1-c1ccc(Cl)cc1 | Active | 50 | 390
O=C(/C=C/c1cc(Br)cc2c1OCOC2)c1cc(F)ccc1O | inactive | – | –
O=C(/C=C/C1=Cc2ccccc2OC1)c1ccc(O)cc1 | inactive | – | –
Nc1ccc(SSc2ccc(N)cc2)cc1 | inactive | – | –
N#Cc1cc(N)ccc1Sc1cccc(C(F)(F)F)c1 | inactive | – | –
COc1ccc(CC(=O)c2c(C)cc(O)cc2O)cc1 | inactive | – | –
CN(C)CCOc1ccc(/C(=C(/CCCl)c2ccccc2)c2ccccc2)cc1 [TOREMIFENE] | – | 90 | 3000
NC(=O)C1CCN(CCOc2ccc(-c3n[nH]cc3-c3ccccc3)c(O)c2)CC1 | Active | 3100 | 50000
